The source of these data is ChEMBL document CHEMBL2434961, “Development of 3-phenyl-4,5,6,7-tetrahydro-1H-pyrazolo[4,3-c]pyridine derivatives as novel Mycobacterium tuberculosis pantothenate synthetase inhibitors” (Eur J Med Chem, 2013).

Values after ≈ are worked out from the molar mass of the structure shown.

By MIC is commonly meant the lowest concentration found to suppress growth. As usually defined, the IC50 is the concentration that gives 50% inhibition. What is called inhibition is the drop in the measured response relative to a control, in per cent. Usually Kd stands for the concentration at which binding is half-saturated. High values mean lower affinity, low ones higher affinity.

The nature of data set [1]: Cytotoxicity against mouse RAW264.7 cells assessed as inhibition of cell viability at 50 uM after 72 hrs by MTT assay relative to control. In kind it is cell-based. Particulars: read-out: INH. Put shortly: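 RAW 264.7 mouse macrophage cells exposed to compound at 50 µM for 72 h. Viability assessed by cellular conversion of MTT to formazan.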
A general note: Formazan colour is commonly taken as a measure of viable cells.

Data set [2] deals with Mycobacterium tuberculosis. As to the kind of experiment: Antibacterial activity against Mycobacterium tuberculosis H37Rv ATCC 27294 assessed as growth inhibition after 28 days by agar dilution method. The settings on record: H37Rv ATCC 27294, 672 h. In kind it is functional. The procedure, abridged:
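Two-fold serial dilutions incorporated into Middlebrook 7H11 agar with OADC, final 50 to 0.78 µg/mL. Inoculum of 1 mg/mL (wet weight) in 0.05% Tween 80 saline, diluted 10⁻² to ~10⁷ cfu/mL. 5 µL spotted per tube, incubated at 37 °C for 28 days. MIC is the lowest concentration giving complete growth inhibition.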
In general terms: In agar dilution, organisms are placed on agar that contains the substance at set levels.

The target of data set [3] is T1, Pantothenate synthetase (Mycobacterium tuberculosis, UniProt P9WIL5).
T1 sequence (P9WIL5 whole entry): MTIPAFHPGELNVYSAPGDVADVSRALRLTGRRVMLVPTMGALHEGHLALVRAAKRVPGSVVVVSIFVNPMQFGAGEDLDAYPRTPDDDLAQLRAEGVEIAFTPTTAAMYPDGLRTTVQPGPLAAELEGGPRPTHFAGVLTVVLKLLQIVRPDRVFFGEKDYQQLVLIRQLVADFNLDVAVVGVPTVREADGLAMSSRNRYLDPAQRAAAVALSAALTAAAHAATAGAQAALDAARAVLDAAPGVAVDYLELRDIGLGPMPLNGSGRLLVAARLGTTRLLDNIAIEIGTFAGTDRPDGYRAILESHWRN
As to the kind of experiment: Inhibition of Mycobacterium tuberculosis pantothenate synthetase cloned in Escherichia coli BL21 (DE3) using ATP, beta-alanine, pantoic acid as substrate assessed as NAD+ production measured every 12 secs for 120 secs by spectrophotometric analysis. The procedure, abridged: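 Same AMP-coupled NADH/A340 PS assay (NADH, pantoic acid, β-alanine, ATP, PEP, MgCl₂, myokinase, pyruvate kinase, LDH; reaction started with enzyme; read every 12 s for 120 s). IC₅₀ determined for compounds exceeding 60% inhibition at 100 µM, using rate-based % inhibition corrected for background.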

Data set [4] deals with T2, Pantothenate synthetase (Mycobacterium tuberculosis) (UniProt P9WIL5).
T2 sequence (whole entry): T1 sequence (P9WIL5 whole entry)
As to the kind of experiment: Inhibition of Mycobacterium tuberculosis pantothenate synthetase cloned in Escherichia coli BL21 (DE3) using ATP, beta-alanine, pantoic acid as substrate assessed as NAD+ production at 100 uM measured every 12 secs for 120 secs by spectrophotometric analysis relative to control. The procedure, abridged: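 Coupled assay linking AMP from β-alanine plus pantoate condensation to NADH oxidation via myokinase, pyruvate kinase and lactate dehydrogenase. Mix held NADH, pantoic acid, β-alanine, ATP, phosphoenolpyruvate and MgCl₂ in buffer; compound (100 µM) added; reaction started with PS. A340 read every 12 s for 120 s. % inhibition = 100 × (1 − (compound rate − background)/(full rate − background)).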

Data set [5] addresses T1, Pantothenate synthetase. As to the kind of experiment: Binding affinity to Mycobacterium tuberculosis pantothenate synthetase.

With `O=C(Nc1ccc([N+](=O)[O-])cc1)N1CCc2c(c(-c3ccccc3)nn2C(=O)c2ccccc2)C1`, the cytotoxicity at 72 h, 50 µM in data set [1] turned out to be 0%. Moreover, in data set [2], the minimal inhibitory concentration (MIC) came to 26.7 µM (≈ 12.5 µg/mL). Besides, the IC50 at Pantothenate synthetase [3] was 21.8 µM. Also, in data set [4], the inhibition was found to be 95.7%.

With `CC(C)(C)OC(=O)N1CCc2[nH]nc(-c3ccccc3)c2C1`, in data set [2], the MIC is 26.7 µM (≈ 7.99 µg/mL). For the same compound, the IC50 on Pantothenate synthetase [3] was found to be 21.8 µM.

Consider `O=C(Nc1ccc(Br)cc1)N1CCc2c(c(-c3ccccc3)nn2C(=O)c2ccccc2)C1`, for which the cytotoxicity at 72 h, 50 µM in data set [1] amounted to 42%. For the same compound, in data set [2], the MIC came out at 99.7 µM (≈ 50 µg/mL). Besides, the IC50 at Pantothenate synthetase [3] is 82.1 µM. The inhibition in data set [4] was determined as 60.6%.

For the compound `Cc1ccc2c(c1)C=C(C(=O)NS(=O)(=O)c1cc3ccccc3o1)C2CC(=O)O` (centres undefined), binding at Pantothenate synthetase [5] was put at a Kd of 1.8 µM.

As for `O=C(Nc1cccc2ccccc12)N1CCc2c(c(-c3ccccc3)nn2C(=O)c2ccccc2)C1`, the cytotoxicity at 72 h, 50 µM in data set [1] came to 4.7%. Further, the MIC in data set [2] was found to be 48.8 µM (≈ 23.1 µg/mL). Also, the IC50 at Pantothenate synthetase [3] came out at 38.2 µM. For the same compound, the inhibition in data set [4] was 89.8%.

On to `CC(=O)c1ccc(S(=O)(=O)N2CCc3c(c(-c4ccccc4)nn3C(=O)c3ccccc3)C2)cc1`, for which the cytotoxicity at 72 h, 50 µM in data set [1] turned out to be 5.3%. Moreover, the MIC in data set [2] was found to be 51.5 µM (≈ 25 µg/mL). For the same compound, at Pantothenate synthetase [3], the IC50 was 39.1 µM. Further, the inhibition in data set [4] came out at 78.5%.

`O=C(c1ccccc1)n1nc(-c2ccccc2)c2c1CCN(S(=O)(=O)c1ccc(F)cc1)C2`: in data set [1], the cytotoxicity at 72 h, 50 µM stood at 0%. The MIC in data set [2] was 54.2 µM (≈ 25 µg/mL). Also, on Pantothenate synthetase [3], the IC50 is 38.6 µM. For the same compound, in data set [4], the inhibition is 77%.

As for `CCOc1ccc(NC(=O)N2CCc3c(c(-c4ccccc4)nn3C(=O)c3ccccc3)C2)cc1`, the cytotoxicity at 72 h, 50 µM in data set [1] stood at 0%. For the same compound, the MIC in data set [2] was more than 107 µM. For the same compound, the inhibition in data set [4] came out at 47.2%.

Regarding `Cc1ccc(NC(=O)N2CCc3c(c(-c4ccccc4)nn3C(=O)C3CCCCC3)C2)cc1`, the cytotoxicity at 72 h, 50 µM in data set [1] was determined as 15.1%. Moreover, in data set [2], the MIC worked out at 56.5 µM (≈ 25 µg/mL). Moreover, the inhibition in data set [4] is 40.8%.
